The EternaBench riboswitch data

System: MS2 coat protein
Test: apparent Kd, MS2 coat protein; higher = weaker binding; RNA-MaP array
Outline: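 Apparent Kd is the median of per-cluster binding-curve fits for designed RNAs transcribed from sequenced DNA templates on an Illumina sequencing chip. The RNAs were incubated at room temperature with fluorescently labeled MS2 coat protein at 1.5 nM to 3 μM, with or without input ligand, and designs measured on fewer than 10 clusters were excluded.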

[1] = designed as: OFF switch for flavin mononucleotide, no ligand
[2] = ligand present: flavin mononucleotide, designed as: OFF switch for flavin mononucleotide
[3] = designed as: ON switch for tryptophan, no ligand
[4] = ligand present: tryptophan, designed as: ON switch for tryptophan
[5] = designed as: ON switch for flavin mononucleotide, no ligand
[6] = ligand present: flavin mononucleotide, designed as: ON switch for flavin mononucleotide
[7] = designed as: OFF switch for tryptophan, no ligand
[8] = ligand present: tryptophan, designed as: OFF switch for tryptophan

| Sequence | apparent Kd [1] [nM] | apparent Kd [2] [nM] | further results |
| --- | --- | --- | --- |
| AUCGGCAGAAAAGAUACCAGAGUAAUACACAACAUGAGGAUCACCCAUGUACGGACAAUCCUCCCUUGGCAGCUUGUAACAGUAU |  |  | apparent Kd (designed as: ON switch for theophylline, no ligand): 47.8 nM; apparent Kd (ligand present: theophylline, designed as: ON switch for theophylline): 26.9 nM |
| CUUGUGUGAGGAUAUUAGACACAAUCCGACAGCGGGAUAGUUAAGAAGGCACAUGAGGAUCACCCAUGUUGAGU | 44.2 | 81.2 |  |
| UUAAAACUAGGAUAUACAUGAGGAUCACCCAUGUGAACACACAAACAAAGAAAAUAAUGUAGAAGGAGACUAUA | 10.8 | 8.87 |  |
| ACUCAGUGAGGAUAUAUAGACGAGGAAAAGUGGAAACUUGAAUAGAAGGCACAUGAGGAUCACCCAUGUCGACG | 8.5 | 10.8 |  |
| CCCUCGUCAACGGCCGCCACUGUGAUUCACUAAGAUAAUAUUGCACAUGAGGAUCACCCAUGUCUCAGGACCGGGUUGGUGUGUC |  |  | apparent Kd [3]: 105 nM; apparent Kd [4]: 65.9 nM |
| CAUUCUUUAGUAAGGAUAUCAACUUGUUUAUAUAAUGAGAAGGUACAUGAGGAUCACCCAUGUCUCACAUCGGU | 8.72 | 7.9 |  |
| AGCAAGACCGAGUCCAAUAACAUGAGGAUCACCCAUGUGUUCGAGGAUAUUAGGACUGAUGGGACUAAGAAGGCGAUCCCUUGU |  |  | apparent Kd [5]: 46.5 nM; apparent Kd [6]: 37.2 nM |
| GGAUGAAGGAAGGAUAUUACGCAGCAACGACCGUAAGAAGGUCCAACAUGAGGAUCACCCAUGUGGUGCUUACU | 33.2 | 159 |  |
| UAUAACGAAAGAGGAUAUAUCGGCCGUCUACGGAUAGAAGGCUUUCGCUAUGGCACUGAUGAUCUACAUGAGGAUCACCCAUGU | 7.91 | 7.19 |  |
| AAGGGCGACGGACAGGAUAUAGUUAUUGUUACAUGAGGAUCACCCAUGUCUCCAGGUCUUUGACGCUAGAAGGGUCCCUCCUCGAC |  |  | apparent Kd [5]: 61.2 nM; apparent Kd [6]: 26.5 nM |
| UCAUCGAGAGAGGAUAUCGUAGCAAUUCACCAGCGAGAAGGCUCGACAUGAGGAUCACCCAUGUGGCUCCGCUU | 24.2 | 73.6 |  |
| UUCUAUGUGACAGGAUAUAGACUCCACCAGUUUCUAGAAGGGUCACAGACGGAUCUUUAUUUGUCACAUGAGGAUCACCCAUGU |  |  | apparent Kd [5]: 28.7 nM; apparent Kd [6]: 9.71 nM |
| UCCCGCUGCACAGGAUAUUGGAAAAUACAUGAGGAUCACCCAUGUGCUUAUAUGAGGUCUGCCUCCAAGAAGGGUGAGAUAAUC | 113 | 89.6 |  |
| UCCUUGGAGUCAGGAUAUGUCGACAACGGAAUGACAGAAGGGACUUGGCAGCUUAAUUCUUCAGUACAUGAGGAUCACCCAUGU | 9.35 | 9.19 |  |
| CUUUGACGUGAGAAGGUGCAGGGAAUACACAAGCAAGGAUAUCAUGCACAUGAGGAUCACCCAUGUCCUGUAACGUUUGGUGAC | 437 | 302 |  |
| AGCUAUUCGGGUAAGGAUAUCGAUGUUGUUACAUGAGGAUCACCCAUGUUGCUCGACAUCAGUGACGAGAAGGUACAGCGUGGUAU |  |  | apparent Kd [5]: 8.89 nM; apparent Kd [6]: 8.79 nM |
| UUGCAAUAGUAGAAGGACCACUCAAGUGUGACGGUAGGAUAUACGGUACAUGAGGAUCACCCAUGUGAGACUACAGCCCUCUCC | 20 | 21.9 |  |
| AGGUAGCGAGACUUACAUGAGGAUCACCCAUGUACCACGCGGAAGGAUAUAACGGCAGGCUUUGCUUAGAAGGUCCGCGGUACU | 26.9 | 20.4 |  |
| UUGCAACAAACAGGAUAUACGCGGACUUCACGGGUAGAAGGGUUCGACCAGGAGAUAUCCCACAUGAGGAUCACCCAUGUCGUC | 163 | 130 |  |
| CCGGCAACGUAAGGAUAUGAUUCGCGUCUUGACAUGAGGAUCACCCAUGUAACUGUCGAAAUGGCUCAGAAGGUACCAGUGCCC |  |  | apparent Kd [5]: 26.6 nM; apparent Kd [6]: 17.9 nM |
| GCACCGCGAGGAUAUACUCUGGCUAUAAUACCAUAUGACAAACAUGAGGAUCACCCAUGUAGAAGGCGCGAUGU | 10.4 | 14.2 |  |

| Sequence | apparent Kd [1] [nM] | apparent Kd [2] [nM] | further results |
| --- | --- | --- | --- |
| GUAGAACCGCAGAAGGCAUUGAUUCGAGAGCGAUGAGGAUAUGCUCGUCGACAUGAGGAUCACCCAUGUUUACGAUUGAGAUAU |  |  | apparent Kd [5]: 15.1 nM; apparent Kd [6]: 9.74 nM |
| AGUUUUCCUGAGAAGGUGGAGGUCUUUCAUUGCCAAGGAUAUCAGACAACAAUGUAGCCCAAACAUGAGGAUCACCCAUGUCUC |  |  | apparent Kd [5]: 70.7 nM; apparent Kd [6]: 42.1 nM |
| UCUCGUGUGAAGGAUAUAGAUAUUUAACAAAAGCUAGAAGGUCAAACAUGAGGAUCACCCAUGUUUACAUAGGA | 8.77 | 10.9 |  |
| CCGUUCGCCGAGAAGGGACAGGACUUAAUAGCGUCAGGAUAUCGCGGACCGUGAUUCUAUGACAUGAGGAUCACCCAUGUGCUU | 34.7 | 11.7 |  |
| AAUUGAAACAGAGGUAUAUACGGACAUUACCGAGGACCGGUACGGCCGCCACUCGACCUAAAACAUGAGGAUCACCCAUGUAGCA |  |  | apparent Kd [7]: 13.1 nM; apparent Kd [8]: 13.6 nM |
| AACUGAAGCACCUUAUGCGGCGGCAAAACCCGAGGACCGGUACGGCCGCCACUCGAGUCGCAACAUGAGGAUCACCCAUGUGUAU |  |  | apparent Kd [7]: 51.3 nM; apparent Kd [8]: 117 nM |
| AGACUCCUAGCAGGAUAUGUUCAAGGAACAAAGAGAACAUGAGGAUCACCCAUGUACACAUAUGAACAGAAGGGCUGAAGAAAA |  |  | apparent Kd [5]: 8.24 nM; apparent Kd [6]: 6.66 nM |
| UGAACACUGUGAGGAUAUCCACAUGAGGAUCACCCAUGUUUCCUCAGUGAUGCUAUAGCUUCCACGGAGAAGGCACAUGUAAUC | 31.2 | 48.2 |  |
| GCAGAUACCAUGAGUCGACAUGAGGAUCACCCAUGUACUCCCAGAAGGAUGUACUUUGUUCAAGCAUAGGAUAUGGGCCGAACC |  |  | apparent Kd [5]: 114 nM; apparent Kd [6]: 56 nM |
| CGAAGACAUGAGGAUCACCCAUGUAAGGAUAUUCAAAGAGCGCACCUGAAUGCCCUAUGAAGAAGGUACCGGGC | 69.9 | 52.1 |  |
| GAUCGACAUGAGGAUCACCCAUGUGAGGAUAUACCGCGGACUCCGUCUGCAUGUUAGGGUAGAAGGCACCGAGC | 14.1 | 13.1 |  |
| ACAUACAUGAGGAUCACCCAUGUGGGAUCUUCCUCUAAAACUAAGGAUAUGUCAGUUGGUUAACUACAGAAGGUAGGUCGGAAC | 313 | 306 |  |
| CUCGUGUGAGGAUAUUGAUCACAGGUCACGGUGCAGGAAUACAAGAAGGCACAUGAGGAUCACCCAUGUAACCG | 15.7 | 45 |  |
| GUGCCACAUGAGGAUCACCCAUGUUUGGCAAGCAAAGGAUAUGGAAUGAUGGCUCGCAGCCCAGAAGGUUGUUGUG |  |  | apparent Kd [5]: 4.52 nM; apparent Kd [6]: 4.76 nM |
| AGUCACAUGAGGAUCACCCAUGUGCCAGAACGAGGACCGGUACGGCCGCCACUCGAGGCGUCCGUCGACAAUAAUGUGAACUGCA |  |  | apparent Kd [3]: 10.7 nM; apparent Kd [4]: 12.1 nM |
| AGCAAUACAUAAGGAUAUGACAUCCAAGAGGAAUCAGAAGGUAUGCAGGCGACAUGAGGAUCACCCAUGUAAUCAUGAGGCAAU |  |  | apparent Kd [5]: 19.4 nM; apparent Kd [6]: 15.8 nM |
| GAUGAGUUUAAGGAUAUGGUGCGUUGCUUCUUACCAGAAGGUAAAACAUGAGGAUCACCCAUGUGACGGGUGCC | 177 | 103 |  |
| AGUUCACAGGUGAGGAUAUCGGAGCACACAGACAGCGAGAAGGCACAUGAGGAUCACCCAUGUGGUCAGAAAAC | 8.73 | 10.8 |  |
| AUCAUGUUAGGAUAUACAAUGUAACGAUCAUUCUUGUAUGCGUAGAAGGAACAUGAGGAUCACCCAUGUGGAAG | 43 | 46.8 |  |
| UGCCCACAGGAGAAGGUGGCUCAACCAGAGCGCCAAGGAUAUCCGGAGUUACUCCUCACUACAUGAGGAUCACCCAUGUUUCAU | 71.5 | 54.6 |  |
| AAUUGUCGAGCAGGAUAUAGCUGACAGGAUAUUCAACUAACGACAUGAGGAUCACCCAUGUGUGGCUAGAAGGGCUUCAAGGCA |  |  | apparent Kd [5]: 15.2 nM; apparent Kd [6]: 11.5 nM |
